Laboratory results as given in ChEMBL document CHEMBL4725241, “Discovery of BMS-986235/LAR-1219: A Potent Formyl Peptide Receptor 2 (FPR2) Selective Agonist for the Prevention of Heart Failure” (J Med Chem, 2020).
Activity calls are given as the source filed them. No cut-off for these calls is given here.

How the values were obtained:
[1] = molecular target: T1, N-formyl peptide receptor 2 (Homo sapiens, UniProt P25090); test: Agonist activity at human FPR2 expressed in HEK 293 cells co-expressing Galpha15 measured every 1.5 sec for 80 sec by Fluo-4 NW staining based scanning fluorometric method; assay type: cell-based, HEK293
T1 sequence (P25090 whole entry): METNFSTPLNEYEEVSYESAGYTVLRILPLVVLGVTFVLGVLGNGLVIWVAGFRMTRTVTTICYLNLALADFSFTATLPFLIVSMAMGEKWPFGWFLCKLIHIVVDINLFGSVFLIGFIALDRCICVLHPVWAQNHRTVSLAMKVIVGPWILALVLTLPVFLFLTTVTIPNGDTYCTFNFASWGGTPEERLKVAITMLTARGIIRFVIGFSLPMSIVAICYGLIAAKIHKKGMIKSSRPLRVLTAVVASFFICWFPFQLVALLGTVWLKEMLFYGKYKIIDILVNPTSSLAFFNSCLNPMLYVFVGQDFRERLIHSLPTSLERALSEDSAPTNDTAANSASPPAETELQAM
Outline: (§1)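 HEK293 cells were transiently co-transfected with FPR plus Gα15 (Lipofectamine 2000), then reseeded after 24 h on poly-D-lysine plates and grown one more day. Cells were loaded with Fluo-4 NW for 45 min at 37°C. Compound was added and fluorescence (ex 485/em 525 nm) read for 80 s at 1.5 s intervals. Response = maximal peak minus basal.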

[2] = molecular target: T2, fMet-Leu-Phe receptor (Homo sapiens, UniProt P21462); test: Agonist activity at human FPR1 expressed in HEK 293 cells co-expressing Galpha15 measured every 1.5 sec for 80 sec by Fluo-4 NW staining based scanning fluorometric method; assay type: cell-based, HEK293
T2 sequence (P21462 whole entry): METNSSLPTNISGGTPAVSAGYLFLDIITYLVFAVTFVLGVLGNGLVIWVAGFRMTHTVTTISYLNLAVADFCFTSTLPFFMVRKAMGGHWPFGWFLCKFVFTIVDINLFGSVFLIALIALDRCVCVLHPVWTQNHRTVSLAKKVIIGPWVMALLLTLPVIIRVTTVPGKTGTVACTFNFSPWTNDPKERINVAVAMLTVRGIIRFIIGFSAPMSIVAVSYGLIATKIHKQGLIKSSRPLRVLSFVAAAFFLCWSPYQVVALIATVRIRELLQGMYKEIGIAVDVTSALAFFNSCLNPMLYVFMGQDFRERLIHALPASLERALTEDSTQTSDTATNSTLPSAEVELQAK

[3] = molecular target: T3, Formyl peptide receptor 2 (Mus musculus, UniProt O88536); test: Agonist activity at mouse FPR2 expressed in HEK 293 cells co-expressing Galpha15 measured every 1.5 sec for 80 sec by Fluo-4 NW staining based scanning fluorometric method; assay type: cell-based, HEK293; outline: as §1
T3 sequence (O88536 whole entry): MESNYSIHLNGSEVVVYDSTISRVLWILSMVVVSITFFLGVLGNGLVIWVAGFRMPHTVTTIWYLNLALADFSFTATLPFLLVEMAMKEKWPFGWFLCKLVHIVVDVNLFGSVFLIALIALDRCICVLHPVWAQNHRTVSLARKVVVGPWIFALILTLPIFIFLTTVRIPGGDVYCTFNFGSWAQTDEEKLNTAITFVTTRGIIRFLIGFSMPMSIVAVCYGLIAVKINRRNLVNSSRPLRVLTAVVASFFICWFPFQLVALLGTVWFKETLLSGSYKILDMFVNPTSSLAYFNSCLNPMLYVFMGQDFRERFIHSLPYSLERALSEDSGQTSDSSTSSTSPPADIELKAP

[4] = molecular target: Cytochrome P450 3A4 (Homo sapiens, UniProt P08684); test: Inhibition of recombinant human CYP3A4; assay type: ADME
Cytochrome P450 3A4, sequence (P08684 whole entry): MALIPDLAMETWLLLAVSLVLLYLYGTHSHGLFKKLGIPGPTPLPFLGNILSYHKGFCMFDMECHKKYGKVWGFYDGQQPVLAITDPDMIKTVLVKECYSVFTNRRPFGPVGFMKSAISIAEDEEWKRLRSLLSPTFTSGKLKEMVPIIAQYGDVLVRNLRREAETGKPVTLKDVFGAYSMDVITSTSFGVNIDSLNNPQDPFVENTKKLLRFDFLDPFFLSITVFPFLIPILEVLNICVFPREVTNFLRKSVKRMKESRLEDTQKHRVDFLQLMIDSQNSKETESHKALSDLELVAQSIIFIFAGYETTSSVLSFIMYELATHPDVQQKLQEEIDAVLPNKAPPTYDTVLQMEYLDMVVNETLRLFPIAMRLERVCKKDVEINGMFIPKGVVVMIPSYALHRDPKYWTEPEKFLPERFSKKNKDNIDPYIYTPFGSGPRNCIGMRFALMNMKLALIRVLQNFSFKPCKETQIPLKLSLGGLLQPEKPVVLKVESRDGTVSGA

[5] = In vivo […] in mouse assessed as reduction in LPS-induced neutrophil infiltration in BALF cells at 1 mg/kg, po relative to control; assay type: functional
Outline: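 Mice were given LPS and dosed orally at 1 mg/kg. Neutrophils in BALF were counted, and percent inhibition was calculated.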

[6] = test system: Mus musculus; test: Cardioprotective activity in C57BL/6 mouse model of LAD coronary artery ligation-induced myocardial infarction assessed as reduction in heart weight at 100 mg/kg, po and measured after 28 days; assay type: functional, organism-based; conditions: time 28.0 day
Outline: (§2)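 Male C57BL/6 mice (10-12 weeks) underwent permanent LAD ligation. Captopril was given in drinking water (~100 mg/kg/day). Endpoints were taken at 28 days post-MI, with histomorphometry of LV cross sections for scar length.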

[7] = test system: Mus musculus; test: Cardioprotective activity in C57BL/6 mouse model of LAD coronary artery ligation-induced myocardial infarction assessed as reduction in LV chamber area at 100 mg/kg, po and measured after 28 days; assay type: functional, organism-based; conditions: time 28.0 day; outline: as §2
[8] = test system: Mus musculus; test: Cardioprotective activity in C57BL/6 mouse model of LAD coronary artery ligation-induced myocardial infarction assessed as reduction in scar length at 0.3 mg/kg, po and measured after 28 days relative to control; assay type: functional, organism-based; conditions: time 28.0 day
Outline: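 Male C57BL/6 mice (10-12 weeks) underwent permanent LAD ligation under ketamine/xylazine, with shams having an untightened suture. Compound (0.3 mg/kg/d) or vehicle was given by oral gavage once daily (5 mL/kg) from post-MI day 4 for 24 days. Endpoints were taken at 28 days post-MI; scar length was quantified from LV cross sections.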

Structure (SMILES)	EC50 [1] [nM]	EC50 [2] [nM]	further results
COc1ccc(CC(C)NC(=O)Nc2ccc(Cl)cc2)cc1 (racemic)	23	–	–
COc1cnc([C@@H]2CNC(=O)[C@H]2NC(=O)Nc2ccc(F)cc2)c(F)c1	–	190	–
COc1cc(F)c([C@@H]2CNC(=O)[C@H]2NC(=O)Nc2ccc(F)c(O)c2)c(F)c1	0.087	72	–
COc1cc(F)c([C@@H]2CNC(=O)[C@H]2NC(=O)Nc2ccc(F)cc2)cc1F	–	17	–
COc1ccc([C@@H]2CNC(=O)[C@H]2NC(=O)Nc2ccc(F)cc2)cc1	0.085	–	–
O=C(Nc1ccc(F)cc1)N[C@@H]1C(=O)NC[C@H]1c1ccc(Cl)cc1F	3.1	29	–
COc1cc(F)c([C@@H]2CNC(=O)[C@H]2NC(=O)Nc2ccc(F)cc2)c(F)c1	0.14	280	EC50 [3]: 1.5 nM; IC50 [4]: > 20000 nM; inhibition in vivo at 1 mg/kg [5]: 97%
COc1ccc(CC(NC(=O)Nc2ccc(Cl)cc2)C(=O)O)cc1 (racemic)	31	–	–
COc1cc(F)c([C@@H]2CNC(=O)[C@H]2NC(=O)Nc2ncc(Cl)s2)c(F)c1	1.9	–	–
COc1ccc([C@@H]2NC(=O)[C@@H]2NC(=O)Nc2ccc(Cl)cc2)cc1 (racemic)	12	> 10000	–
CCc1cc(F)c([C@@H]2CNC(=O)[C@H]2NC(=O)Nc2ccc(F)cc2)c(F)c1	5.8	–	–
COc1ccc([C@@H]2CNC(=O)[C@H]2NC(=O)Nc2ccc(Cl)cc2)cc1	0.092	–	–
COc1cc(F)c([C@@H]2CNC(=O)[C@H]2NC(=O)Nc2cc(C)ns2)c(F)c1	–	290	–
COc1ccc([C@@H]2CCNC(=O)[C@H]2NC(=O)Nc2ccc(Cl)cc2)cc1 (racemic)	0.11	–	–
C[C@H](CS)C(=O)N1CCC[C@H]1C(=O)O	–	–	Activity [6]: Active; Activity [7]: Active; Activity [8]: inactive
COc1cc(F)c([C@@H]2CNC(=O)[C@H]2NC(=O)Nc2ccccc2F)c(F)c1	43	–	–
COc1cc(F)c([C@@H]2CNC(=O)[C@H]2NC(=O)Nc2ccc(C#N)cc2)c(F)c1	–	350	–
COc1cc(F)c([C@@H]2CNC(=O)[C@H]2NC(=O)Nc2ccc(Br)cc2)c(F)c1	0.19	96	–
COc1ccc(C2CNC(=O)C2NC(=O)Nc2ccc(Cl)cc2)cc1 (single isomer, unassigned; (+))	0.9	–	–
CNc1cc(F)c([C@@H]2CNC(=O)[C@H]2NC(=O)Nc2ccc(F)cc2)c(F)c1	1.4	–	–
CCOc1cc(F)c([C@@H]2CNC(=O)[C@H]2NC(=O)Nc2ccc(F)cc2)c(F)c1	14	–	–

Structure (SMILES)	EC50 [1] [nM]	EC50 [2] [nM]	further results
COc1ccc([C@@H]2CNC(=O)[C@H]2NC(=O)Nc2ccc(F)cc2)cc1F	0.9	–	–
COc1ccc([C@@H]2NC(=O)[C@H]2NC(=O)Nc2ccc(Cl)cc2)cc1 (racemic)	> 100	> 10000	–
COc1cc(F)c([C@@H]2CNC(=O)[C@H]2NC(=O)Nc2ccc(Cl)c(O)c2)c(F)c1	0.05	40	–
COc1ccc([C@@H]2CNC(=O)[C@@H]2NC(=O)Nc2ccc(Cl)cc2)cc1 (racemic)	0.91	–	–
COc1ccc([C@@H]2CNC(=O)[C@H]2NC(=O)Nc2ccc(Cl)cc2)cc1 (racemic)	0.18	–	–
COc1cc(F)c([C@@H]2CNC(=O)[C@H]2NC(=O)Nc2ccc(C)cc2)c(F)c1	2	–	–
COc1cc(F)c([C@@H]2CNC(=O)[C@H]2NC(=O)Nc2ccc(F)c(F)c2)c(F)c1	–	820	EC50 [3]: 8.5 nM; IC50 [4]: > 20000 nM; inhibition in vivo at 1 mg/kg [5]: 4.9%
COc1ccc([C@@H]2CNC(=O)[C@H]2NC(=O)Nc2ccc(F)cc2)c(Cl)c1	4	–	–
COc1ccc(CC(CO)NC(=O)Nc2ccc(Cl)cc2)cc1 (racemic)	6.8	–	–
COc1cc(F)c([C@@H]2CNC(=O)[C@H]2NC(=O)Nc2cc3ccccc3s2)c(F)c1	–	3000	–
COc1ccc(CCNC(=O)Nc2ccc(Cl)cc2)cc1	990	–	–
COc1cc(F)c([C@@H]2CNC(=O)[C@H]2NC(=O)Nc2ccc(Cl)cc2)c(F)c1	–	120	–
COc1cc(F)c([C@@H]2CNC(=O)[C@H]2NC(=O)Nc2ccc(Cl)cn2)c(F)c1	4.5	–	–
COc1cc(F)c([C@@H]2CNC(=O)[C@H]2NC(=O)Nc2ccc(C)c(O)c2)c(F)c1	0.078	1000	EC50 [3]: 0.63 nM; IC50 [4]: > 20000 nM; inhibition in vivo at 1 mg/kg [5]: 55%
COc1ccc(CC(NC(=O)Nc2ccc(Cl)cc2)C(N)=O)cc1 (racemic)	3.6	> 10000	–
N#Cc1cc(F)c([C@@H]2CNC(=O)[C@H]2NC(=O)Nc2ccc(F)cc2)c(F)c1	9.7	40000	–
COc1cc(F)c([C@@H]2CNC(=O)[C@H]2NC(=O)Nc2ccc(Cl)s2)c(F)c1	–	1200	EC50 [3]: 1.4 nM; IC50 [4]: 5600 nM; inhibition in vivo at 1 mg/kg [5]: 84%
COc1ccc(C2CNC(=O)C2NC(=O)Nc2ccc(Cl)cc2)cc1 (single isomer, unassigned; (-))	4.6	–	–
COc1cc(F)c([C@@H]2CNC(=O)[C@H]2NC(=O)Nc2cccc(F)c2)c(F)c1	–	1700	–
COc1ccc([C@@H]2CNC(=O)[C@H]2NC(=O)Nc2ccc(F)cc2)c(C)c1	1.6	–	–
COc1ccc([C@H]2CNC(=O)[C@@H]2NC(=O)Nc2ccc(Cl)cc2)cc1	34	–	–
